What was measured:
Triticum aestivum [1] = assay: Increase in POD activity in leaves of Triticum aestivum cv. Ning 13 (wheat) seedlings grown on soils containing compound at 5 to 10 mg/kg for 10 days by guaiacol oxidation relative to untreated control; assay type: ADME, organism-based; design: dose 5-10 mg/kg; settings: in vivo, 240 h
Procedure, shortened: (§1)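 Crude leaf or root extract (Tris-HCl pH 7.8, EDTA, PVP; 15000g) from seedlings grown 10 days in soil with 0–20 mg/kg herbicide. Guaiacol oxidation read at 470 nm for 1 min in 100 mM potassium phosphate pH 7.0, 20 mM guaiacol, 10 mM H2O2. Mean ± SD, n = 3.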

Triticum aestivum [2] = assay: Reduction in CAT isoforms activity in leaves of Triticum aestivum cv. Ning 13 (wheat) seedlings grown on soils containing compound at 2 to 20 mg/kg for 10 days by PAGE method assay relative to untreated control; assay type: ADME, organism-based; design: dose 2-20 mg/kg; settings: in vivo, 240 h
Procedure, shortened: (§2)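 Native PAGE, 5% stacking/10% separating gel, run at 4 °C (10 mA, then 15 mA), of tissue extracts from seedlings grown 10 days in soil at 0, 2, 3.5, 5, 10, 20 mg/kg. CAT bands: gel soaked in water 15 min, then 0.03% H2O2 25 min, washed, stained with 1% potassium ferricyanide plus 1% ferric chloride.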

Triticum aestivum [3] = assay: Induction of lipid peroxidation in Triticum aestivum cv. Ning 13 (wheat) seedlings assessed as increase in TBARS level in roots grown on soils containing compound at 2 to 20 mg/kg for 10 days relative to untreated control; assay type: organism-based; design: dose 2-20 mg/kg; settings: in vivo, 240 h
Procedure, shortened: (§3)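 Seedlings grown 10 days in soil at 0–20 mg/kg. Frozen tissue (0.5 g) ground in 0.1% TCA, spun; supernatant heated 30 min in boiling water with 0.5% TBA in 20% TCA. A532 minus A600 read; TBARS calculated with ε 155 mM-1 cm-1. Mean ± SD, n = 3.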

Triticum aestivum [4] = assay: Induction of changes in GST activity in roots of Triticum aestivum cv. Ning 13 (wheat) seedlings grown on soils containing compound at 2 to 20 mg/kg for 10 days by CDNB dye based assay relative to untreated control; assay type: organism-based; design: dose 2-20 mg/kg; settings: in vivo, 240 h
Procedure, shortened: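 Tissue extract from 10-day seedlings in soil with 0–20 mg/kg. Reaction: 100 mM potassium phosphate pH 7, 1 mM GSH, 1 mM CDNB (final; added last to start). Absorbance increase at 340 nm tracked over 15 min. Mean ± SD, n = 3.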

Triticum aestivum [5] = assay: Increase in SOD activity in roots of Triticum aestivum cv. Ning 13 (wheat) seedlings grown on soils containing compound at 2 to 10 mg/kg for 10 days by NBT dye reduction assay relative to untreated control; assay type: ADME, organism-based; design: dose 2-10 mg/kg; settings: in vivo, 240 h
Procedure, shortened: (§4)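 Root crude extract from 10-day seedlings in soil at 0–20 mg/kg. Inhibition of NBT photoreduction in 50 mM phosphate pH 7.8 with 10 mM methionine and riboflavin, read at 560 nm. One unit inhibits NBT photoreduction to formazan by 50%. Mean ± SD, n = 3.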

Triticum aestivum [6] = assay: Reduction in POD activity in leaves of Triticum aestivum cv. Ning 13 (wheat) seedlings grown on soils containing compound at 20 mg/kg for 10 days by guaiacol oxidation relative to untreated control; assay type: ADME, organism-based; design: dose 20 mg/kg; settings: in vivo, 240 h; procedure, shortened: as §1
Triticum aestivum [7] = assay: Increase in POD activity in roots of Triticum aestivum cv. Ning 13 (wheat) seedlings grown on soils containing compound at 5 to 10 mg/kg for 10 days by guaiacol oxidation relative to untreated control; assay type: ADME, organism-based; design: dose 5-10 mg/kg; settings: in vivo, 240 h; procedure, shortened: as §1
Triticum aestivum [8] = assay: Increase in APX activity in roots of Triticum aestivum cv. Ning 13 (wheat) seedlings grown on soils containing compound at 5 to 10 mg/kg for 10 days relative to untreated control; assay type: ADME, organism-based; design: dose 5-10 mg/kg; settings: in vivo, 240 h
Triticum aestivum [9] = assay: Reduction in APX activity in leaves of Triticum aestivum cv. Ning 13 (wheat) seedlings grown on soils containing compound at 20 mg/kg for 10 days relative to untreated control; assay type: ADME, organism-based; design: dose 20 mg/kg; settings: in vivo, 240 h
Triticum aestivum [10] = assay: Increase in SOD activity in roots of Triticum aestivum cv. Ning 13 (wheat) seedings grown on soils containing compound at 2 to 10 mg/kg for 10 days by PAGE method assay relative to untreated control; assay type: ADME, organism-based; design: dose 2-10 mg/kg; settings: in vivo, 240 h
Triticum aestivum [11] = assay: Reduction in CAT activity in roots of Triticum aestivum cv. Ning 13 (wheat) seedlings grown on soils containing compound at 10 to 20 mg/kg for 10 days by H2O2 consumption assay relative to untreated control; assay type: ADME, organism-based; design: dose 10-20 mg/kg; settings: in vivo, 240 h
Triticum aestivum [12] = assay: Induction of lipid peroxidation in Triticum aestivum cv. Ning 13 (wheat) seedlings assessed as increase in TBARS level in leaves grown on soils containing compound for 10 days relative to untreated control; assay type: organism-based; settings: in vivo, 240 h; procedure, shortened: as §3
Triticum aestivum [13] = assay: Increase in CAT activity in roots of Triticum aestivum cv. Ning 13 (wheat) seedlings grown on soils containing compound at 2 to 5 mg/kg for 10 days by H2O2 consumption assay relative to untreated control; assay type: ADME, organism-based; design: dose 2-5 mg/kg; settings: in vivo, 240 h
Triticum aestivum [14] = assay: Increase in CAT isoforms activity in roots of Triticum aestivum cv. Ning 13 (wheat) seedlings grown on soils containing compound at 2 to 5 mg/kg for 10 days by PAGE method assay relative to untreated control; assay type: ADME, organism-based; design: dose 2-5 mg/kg; settings: in vivo, 240 h; procedure, shortened: as §2
Triticum aestivum [15] = assay: Toxicity in Triticum aestivum cv. Ning 13 (wheat) seedlings assessed as reduction in root length grown on soils containing compound at 20 mg/kg for 10 days relative to untreated control; assay type: organism-based; design: dose 20 mg/kg; scale not given: the % may be the effect or the level left; settings: in vivo, 240 h
Procedure, shortened: (§5)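 Surface-sterilized seeds germinated 8 h at 25 °C, then grown 10 days (third leaf) in soil at 0, 2, 3.5, 5, 10, 20 mg/kg, watered to 60–70% water content, 12 h photoperiod, 300 µmol photons m-2 s-1, 25/20 °C. Elongation measured; dry mass after 70 °C for 72 h. Mean ± SD, n = 3.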

Triticum aestivum [16] = assay: Reduction in SOD activity in roots of Triticum aestivum cv. Ning 13 (wheat) seedlings grown on soils containing compound at 10 to 20 mg/kg for 10 days by NBT dye reduction assay relative to untreated control; assay type: ADME, organism-based; design: dose 10-20 mg/kg; settings: in vivo, 240 h; procedure, shortened: as §4
Triticum aestivum [17] = assay: Reduction in APX activity in roots of Triticum aestivum cv. Ning 13 (wheat) seedlings grown on soils containing compound at 20 mg/kg for 10 days relative to untreated control; assay type: ADME, organism-based; design: dose 20 mg/kg; settings: in vivo, 240 h
Triticum aestivum [18] = assay: Reduction in POD activity in roots of Triticum aestivum cv. Ning 13 (wheat) seedlings grown on soils containing compound at 20 mg/kg for 10 days by guaiacol oxidation relative to untreated control; assay type: ADME, organism-based; design: dose 20 mg/kg; settings: in vivo, 240 h; procedure, shortened: as §1
Triticum aestivum [19] = assay: Toxicity in Triticum aestivum cv. Ning 13 (wheat) seedlings assessed as reduction in shoot elongation grown on soils containing compound at 20 mg/kg for 10 days relative to untreated control; assay type: organism-based; design: dose 20 mg/kg; scale not given: the % may be the effect or the level left; settings: in vivo, 240 h; procedure, shortened: as §5
Triticum aestivum [20] = assay: Reduction in SOD activity in shoots of Triticum aestivum cv. Ning 13 (wheat) seedlings grown on soils containing compound at 10 to 20 mg/kg for 10 days by PAGE method assay relative to untreated control; assay type: ADME, organism-based; design: dose 10-20 mg/kg; settings: in vivo, 240 h
Triticum aestivum [21] = assay: Increase in POD isoforms 1 to 5 activity in roots of Triticum aestivum cv. Ning 13 (wheat) seedlings grown on soils containing compound at 3.5 to 10 mg/kg for 10 days by PAGE method assay relative to untreated control; assay type: ADME, organism-based; design: dose 3.5-10 mg/kg; settings: in vivo, 240 h
Triticum aestivum [22] = assay: Toxicity in Triticum aestivum cv. Ning 13 (wheat) seedlings assessed as reduction in chlorophyll content in leaves grown on soils containing compound at 2 mg/kg for 10 days relative to untreated control; assay type: organism-based; design: dose 2 mg/kg; scale not given: the % may be the effect or the level left; settings: in vivo, 240 h
Procedure, shortened: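 Fresh leaf (0.1 g) from 10-day seedlings in spiked soil extracted in 80% acetone (pH 7.8, phosphate), spun 500g 10 min. Total chlorophyll calculated spectrophotometrically. Mean ± SD, n = 3.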

Triticum aestivum [23] = assay: Reduction in SOD activity in roots of Triticum aestivum cv. Ning 13 (wheat) seedlings grown on soils containing compound at 10 to 20 mg/kg for 10 days by PAGE method assay relative to untreated control; assay type: ADME, organism-based; design: dose 10-20 mg/kg; settings: in vivo, 240 h
Triticum aestivum [24] = assay: Induction of changes in GST activity in leaves of Triticum aestivum cv. Ning 13 (wheat) seedlings grown on soils containing compound at 2 to 20 mg/kg for 10 days by CDNB dye based assay relative to untreated control; assay type: organism-based; design: dose 2-20 mg/kg; settings: in vivo, 240 h
Triticum aestivum [25] = assay: Toxicity in Triticum aestivum cv. Ning 13 (wheat) seedlings assessed as inhibition of shoot growth measured as dry weight grown on soils containing compound at 2 to 20 mg/kg for 10 days; assay type: organism-based; design: dose 2-20 mg/kg; settings: in vivo, 240 h; procedure, shortened: as §5
Triticum aestivum [26] = assay: Reduction in CAT isoforms activity in roots of Triticum aestivum cv. Ning 13 (wheat) seedlings grown on soils containing compound at 10 to 20 mg/kg for 10 days by PAGE method assay relative to untreated control; assay type: ADME, organism-based; design: dose 10-20 mg/kg; settings: in vivo, 240 h; procedure, shortened: as §2
Triticum aestivum [27] = assay: Reduction in CAT activity in leaves of Triticum aestivum cv. Ning 13 (wheat) seedlings grown on soils containing compound at 2 to 20 mg/kg for 10 days by H2O2 consumption assay relative to untreated control; assay type: ADME, organism-based; design: dose 2-20 mg/kg; settings: in vivo, 240 h
[28] = Solubility in water at 20 degC; assay type: physicochemical
Triticum aestivum [29] = assay: Induction of lipid peroxidation in Triticum aestivum cv. Ning 13 (wheat) seedlings assessed as increase in TBARS level in leaves grown on soils containing compound at 10 mg/kg for 10 days relative to untreated control; assay type: organism-based; design: dose 10 mg/kg; settings: in vivo, 240 h
Procedure, shortened: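 Wheat seeds surface-sterilized (5% hypochlorite, 10 min), germinated 8 h at 25 °C, sown in sieved field soil spiked with herbicide (0–20 mg/kg), watered to 60–70% water content, grown 10 days (12 h photoperiod, 25/20 °C). Fresh leaf (0.5 g) ground in 0.1% TCA, supernatant boiled 30 min with 0.5% TBA in 20% TCA; A532 minus A600, ε 155 mM-1 cm-1; n=3.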

Triticum aestivum [30] = assay: Increase in SOD activity in shoots of Triticum aestivum cv. Ning 13 (wheat) seedlings grown on soils containing compound at 2 to 10 mg/kg for 10 days by PAGE method assay relative to untreated control; assay type: ADME, organism-based; design: dose 2-10 mg/kg; settings: in vivo, 240 h
Triticum aestivum [31] = assay: Increase in APX activity in leaves of Triticum aestivum cv. Ning 13 (wheat) seedlings grown on soils containing compound at 5 to 10 mg/kg for 10 days relative to untreated control; assay type: ADME, organism-based; design: dose 5-10 mg/kg; settings: in vivo, 240 h

CC(C)c1ccc(NC(=O)N(C)C)cc1 [ISOPROTURON]
44%: Activity (Triticum aestivum [15])
55 µg/mL: solubility [28]
32%: Activity (Triticum aestivum [19])
> 2: fold change (FC) (Triticum aestivum [29])
Non-toxic: Activity (Triticum aestivum [3])
11%: Activity (Triticum aestivum [22])
Toxic: Activity (Triticum aestivum [1]) | Activity (Triticum aestivum [4]) | Activity (Triticum aestivum [6]) | Activity (Triticum aestivum [7]) | Activity (Triticum aestivum [8]) | Activity (Triticum aestivum [9]) | Activity (Triticum aestivum [10]) | Activity (Triticum aestivum [11]) | Activity (Triticum aestivum [13]) | Activity (Triticum aestivum [14]) | Activity (Triticum aestivum [16]) | Activity (Triticum aestivum [17]) | Activity (Triticum aestivum [18]) | Activity (Triticum aestivum [20]) | Activity (Triticum aestivum [21]) | Activity (Triticum aestivum [23]) | Activity (Triticum aestivum [24]) | Activity (Triticum aestivum [25]) | Activity (Triticum aestivum [26]) | Activity (Triticum aestivum [30]) | Activity (Triticum aestivum [31])
Dose-dependent effect: Activity (Triticum aestivum [2]) | Activity (Triticum aestivum [5]) | Activity (Triticum aestivum [12]) | Activity (Triticum aestivum [27])

From ChEMBL document CHEMBL3045798, “Toxic reactivity of wheat (Triticum aestivum) plants to herbicide isoproturon” (J Agric Food Chem, 2008)
